A selection: hits, their analogues and other compounds. The true share with any hit is near 4.3%.
MC4R barr agon – MC4R agonists recruiting beta-arrestin, primary screen, cell-based, luminescence, agonist arm of biased-ligand search; Melanocortin receptor 4 (Homo sapiens), P32245; U2OS MC4R beta-arrestin complementation; percent of melanotan II response, DMSO zero; hit rate 0.98% among 360,000; activation, % at 8.9 µM;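 active = activation above a per-plate cutoff, the mean activation of sample wells on that plate plus 3 SD, cut at about 8% in these data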
TAAR1 agonist – human TAAR1 agonists, primary screen, Fluo-8 calcium fluorescence, CHO RD-HGA16 cells | activation, % at 3 µM | vehicle wells 0%, saturating PEA agonist 100% | Trace amine-associated receptor 1 (Homo sapiens), Q96RJ0 | hit rate 0.99% among 360,000;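 active = activation above the mean activation of all test compounds in the run plus 3 SD, cut at about 38% in these data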
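Test system: RD-HGA16 (CHO) cells co-expressing Gα16 and hTAAR1 / Benchmarks: DMSO vehicle as 0%, PEA at EC100 as 100% / Repeats: no replicates (n 1) / Measure: % activation from peak over basal fluorescence ratio, DMSO-to-PEA scaled / Timing: 17-24 h plating, Fluo-8 75 min 37 °C, 30 min RT / Technique: kinetic Fluo-8 calcium fluorescence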
TAAR1 antagonist – human TAAR1 antagonists, primary screen, Fluo-8 calcium fluorescence, CHO RD-HGA16 cells; Trace amine-associated receptor 1 (Homo sapiens), Q96RJ0; antagonist; inhibition, % at 3 µM; hit rate 1.5% among 360,000; AID 624466, 2012;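 active = inhibition above a per-plate cutoff, the mean inhibition of test compounds on that plate plus 3 SD, cut at about 49% in these data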;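 note: 0% = DMSO plus EC80 beta-PEA response and 100% = DMSO alone without agonist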
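Material: RD-HGA16 CHO cells with stable hTAAR1 and Gα16; Dosing: single nominal final test compound concentration of 3 µM; Schedule: seeding 17-24 h prior, 75-min 37 °C, 30-min RT dye loading; Detection: kinetic Fluo-8 calcium fluorescence measurement; Measure: % inhibition from peak post-agonist over basal fluorescence ratio; Benchmarks: vehicle and agonist controls.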
m5-HT2A agonist – mouse Htr2a agonists via beta-arrestin recruitment, primary screen, cell-based, luminescence; 5-hydroxytryptamine receptor 2A (Mus musculus), P35363; CHO-K1 mHTR2A beta-arrestin complementation; percent of 30 µM serotonin response; activation, % at 7.6 µM; hit rate 0.66% among 360,000; AID 624169, 2012;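 active = activation above a run cutoff, the mean activation of all tested compounds plus 3 SD, cut at about 14% in these data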;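 note: 0% = plate median of compound wells and 100% = 30 µM serotonin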
MC4R antag cAMP – MC4R antagonists of cAMP signaling, primary screen, cell-based, TR-FRET, antagonist arm of biased-ligand search; hit rate 0.48% among 360,000; MC4R-expressing cells, MTII-stimulated cAMP, LANCE TR-FRET; inhibition, % at 6.5 µM;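 active = inhibition above its plate's cutoff, the mean of tested wells on that plate plus 3 SD, cut at about 29% in these data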;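 note: 0% = Melanotan II alone and 100% = Melanotan II plus saturating MCL0020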
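Material – human MC4R-expressing U2OS cells · Repeats – no replicates · Detection – TR-FRET with Eu-cAMP and labeled anti-cAMP, 671 nm · Times – compound 30 min, challenge 1 h, detection 1 h · Compound – single nominal compound dose of 6.5 µM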
B2AR ag – beta2AR agonists driving receptor internalization, primary screen, cell-based, FAP fluorogen, flow cytometry. AID 504454, 2011. Beta-2 adrenergic receptor (Homo sapiens), P07550. Am2.2-beta2AR cells. hit rate 0.43% among 340,000. response, % (concentration not given with the values);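 active = response above a set limit, near 3 SD of response in nonfluorescent compounds, cut at about 42% in these data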
Target sequence (P07550 whole entry, looked up): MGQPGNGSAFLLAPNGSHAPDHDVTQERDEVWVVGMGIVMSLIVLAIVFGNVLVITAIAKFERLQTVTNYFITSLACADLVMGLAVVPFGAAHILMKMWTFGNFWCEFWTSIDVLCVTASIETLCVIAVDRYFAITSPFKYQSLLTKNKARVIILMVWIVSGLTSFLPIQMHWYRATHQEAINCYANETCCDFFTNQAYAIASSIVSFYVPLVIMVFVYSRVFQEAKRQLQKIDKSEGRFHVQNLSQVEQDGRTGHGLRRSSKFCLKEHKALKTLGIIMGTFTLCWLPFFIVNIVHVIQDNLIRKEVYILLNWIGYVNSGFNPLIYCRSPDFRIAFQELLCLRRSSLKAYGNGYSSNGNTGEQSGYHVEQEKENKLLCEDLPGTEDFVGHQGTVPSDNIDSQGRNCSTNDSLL
MC4R barr ag – MC4R beta-arrestin agonists, retest, confirmation, cell-based, luminescence, U2OS | shares compounds with MC4R barr agon | hit rate 31% among 2,400 | activation, % at 8.9 µM | U2OS MC4R beta-arrestin recruitment; scaled DMSO 0%, Melanotan II 100% | AID 602192, 2012;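 active = mean activation across replicates above the hit cutoff set in the earlier primary screen, cut at about 8% in these data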
MOR-DOR barr ag – agonists of MOR-DOR heterodimerization, counter-screen for MC4R biased agonist project, cell-based, luminescence; shares compounds with MC4R barr agon; U2OS PathHunter beta-arrestin, beta-gal luminescence; percent of deltorphin B response, DMSO zero; activation, % at 9.2 µM; hit rate 5.8% among 2,400; AID 602194, 2012;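 active = mean activation across replicates exceeds the hit threshold derived in the earlier primary screen, cut at about 18% in these data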;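 note: 100% = deltorphin B at 0.9 µM final and 0% = DMSO alone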
An asterisk follows results filed as active; · = not tested or not shown.

SMILES	MC4R barr agon	TAAR1 agonist	TAAR1 antagonist	m5-HT2A agonist	MC4R antag cAMP	B2AR ag	MC4R barr ag	MOR-DOR barr ag
Cc1ccc(SCCC(=O)N/N=C/c2ccccc2O)cc1	0	22	6	-4	6	-2	·	·
CCc1cccc(NC(=O)Nc2cccs2)c1	0	14	20	-6	2	-9	·	·
Cc1ccc(/C=C2\SC(=S)N(CCC(=O)NNS(=O)(=O)c3ccccc3)C2=O)cc1	47*	·	·	3	14	-5	1	6
Cc1ccc(N2C(=O)/C(=C/c3cccnc3)SC2=S)cc1	15*	3	-11	1	3	18	8	4
COc1ccc(-c2sc3ccccc3c2-c2ccc(OCCN(C)C)cc2)cc1	21*	11	47	-12	28	18	45*	15
Cc1cccc(Nc2nnc(SCC(=O)NC(=O)Nc3ccc4c(c3)OCCO4)s2)c1	22*	4	-6	3	-1	-1	11*	3
COc1ccc(C2NCCc3c2[nH]c2ccccc32)cc1CN1CCc2cc(OC)c(OC)cc2C1C (centres undefined)	0	·	·	-4	13	32	·	·
CN(C(=O)Cn1nc(C(=O)O)c2ccccc2c1=O)C1CCCCC1	0	3	-16	1	-7	-8	·	·
N#C/C(=C\c1ccc(-c2ccc(C(=O)O)cc2)o1)c1nc2ccccc2[nH]1	0	24	18	1	-3	-82	·	·
Nc1c(C(=O)NCc2ccccc2)nnn1Cc1ccccc1	2	6	-18	-3	0	7	·	·
O=C(Nc1ccccc1)Nc1cc(OCC(F)(F)F)cc(OCC(F)(F)F)c1	10*	5	42	5	17	16	2	8
CC(/C=C1\SC(=S)N(CCC(=O)Nc2ccc(O)cc2)C1=O)=C\c1ccccc1	22*	5	-25	-3	3	12	13*	6
COc1ccc(-c2cnc3c(NC=O)cc(-c4cc(OC)c(OC)c(OC)c4)cn23)cc1OC	30*	0	5	13	-40	·	13*	4
Cc1nc(NC(=O)CSc2nc3cccnc3n2C2CCCCC2)sc1C	9.6*	-1	-8	4	-3	-22	-2	7
Cc1ccc2c(c1)/C(=C/c1ccccc1)C(=O)N2	2	0	-12	2	7	12	·	·
Cc1c(C)n(Cc2ccc(F)cc2)c2ccc(C(=O)N3CCN(c4ccccn4)CC3)cc12	-3	1	15	-8	0	-3	·	·
COc1ccc(-c2csc(NC(=O)c3nc(-c4ccccc4)oc3C)n2)cc1	12*	6	-9	9	-3	1	2	4
CC(=O)Nc1ccc(C2NC(=O)CCC2[N+](=O)[O-])cc1 (centres undefined)	0	-1	10	9	1	1	·	·
Nc1nc(CCl)nc(N(c2ccccc2)c2ccccc2)n1	18*	3	-7	4	14	16	13*	31*
